Calls of active or inactive are those of the source. No cut-off for these calls is given here. Numbered stars: 1 amine (or outer) side, 2 acyl side, 3 side chain; on linkers, the order of the positions; unused ones are H or OH. Square brackets hold non-standard residues; d marks the D form. Peptide text beside a SMILES is read from it. X4 = Cc1ccc(C[C@H](N)CN(CC(=O)[*:2])[*:1])cc1; X2 = N[C@@H](Cc1ccccc1)CN(CC(=O)[*:2])[*:1]; X3 = N[C@@H](CC1CCCCC1)CN(CC(=O)[*:2])[*:1]; Nphe = O=C(O)CNCc1ccccc1
Columns and labels:
Mus musculus [1] = species: Mus musculus; test: Compound was tested for agonistic activity against electrically evoked contraction (twitch response) in mouse vas deferens; NA means Inactive up to 10 uM; format: functional, organism-based
Method in brief: (§1)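 Mouse vas deferens held in Mg2+-free Krebs at 33 °C under 0.3 g resting tension. Field stimulation through platinum electrodes with supramaximal 1-ms pulses at 0.1 Hz, twitches recorded isotonically. After about 2 h equilibration, cumulative concentration-response curves built in 0.5 log steps up to 10 µM. pEC50 taken as the concentration giving half-maximal effect. Mean of at least 3 experiments.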

Nociceptin receptor = Nociceptin receptor (Mus musculus, UniProt P35377); test: Affinity to nociceptin receptors on mouse forebrain membranes by [3H]NC-NH2 displacement.
Method in brief: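 Forebrain membranes from male Swiss mice (25-30 g), homogenized in 50 mM Tris HCl, 2 mM EDTA, 100 µM PMSF, pH 7.4, then preincubated 30 min at 37 °C. Bound ligand separated by GF/C filtration. Ki obtained by nonlinear least-squares fitting.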

Mus musculus [2] = species: Mus musculus; test: Potency (Emax) against electrically evoked contraction (twitch response) in mouse vas deferens; NA means Inactive up to 10 uM; format: functional, organism-based; method in brief: as §1
Mus musculus [3] = species: Mus musculus; test: Compound was tested for the antagonistic activity on mouse vas deferens using NC(1-13)NH2 as agonist; format: functional
Method in brief: (§2)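 Electrically stimulated mouse vas deferens (Mg2+-free Krebs, 33 °C, 0.1 Hz, 1-ms pulses). Antagonist at 10 µM added 15 min before a cumulative NC(1-13)NH2 concentration-response curve. pKB calculated with the Gaddum-Schild equation, assuming a slope of 1, from the concentration ratio. Mean of at least 3 experiments, with 95% confidence limits.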

Mus musculus [4] = species: Mus musculus; test: Compound was tested for agonistic activity against electrically evoked contraction (twitch response) in mouse vas deferens; format: functional, organism-based; method in brief: as §1
Mus musculus [5] = species: Mus musculus; test: Potency (Emax) against electrically evoked contraction (twitch response) in mouse vas deferens; format: functional; method in brief: as §1
Mus musculus [6] = species: Mus musculus; test: Compound was tested for the antagonistic activity on mouse vas deferens using NC(1-13)NH2 as agonist; NA means Inactive up to 10 uM; format: functional, organism-based; method in brief: as §2

Sequence of Nociceptin receptor (P35377 whole entry): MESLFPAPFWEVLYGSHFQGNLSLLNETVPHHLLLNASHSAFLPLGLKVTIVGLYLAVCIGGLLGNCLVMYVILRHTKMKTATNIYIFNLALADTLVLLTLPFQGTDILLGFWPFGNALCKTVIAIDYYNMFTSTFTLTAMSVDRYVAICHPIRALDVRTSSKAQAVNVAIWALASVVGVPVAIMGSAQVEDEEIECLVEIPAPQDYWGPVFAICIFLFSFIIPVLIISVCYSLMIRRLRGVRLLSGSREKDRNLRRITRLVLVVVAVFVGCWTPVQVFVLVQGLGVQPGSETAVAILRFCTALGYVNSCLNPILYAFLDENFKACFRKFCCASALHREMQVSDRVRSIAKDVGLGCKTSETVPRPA

Row | Compound | Log EC50 (Mus musculus [1]) | Ki (Nociceptin receptor) [nM] | Emax (Mus musculus [2]) | pKB (Mus musculus [3]) | EC50 (Mus musculus [4]) [nM] | Emax (Mus musculus [5]) [%] | pKB (Mus musculus [6])
1 | Cc1ccc(C[C@H](N)CNCC(=O)NCC(=O)N[C@@H](Cc2ccccc2)C(=O)N[C@H](C(=O)NCC(=O)N[C@@H](C)C(=O)N[C@@H](CCCN=C(N)N)C(=O)N[C@@H](CCCCN)C(=O)N[C@@H](CO)C(=O)N[C@@H](C)C(=O)N[C@@H](CCCN=C(N)N)C(=O)N[C@@H](CCCCN)C(N)=O)[C@@H](C)O)cc1 (H-[X4]GFTGARKSARK-NH2) | inactive | 631 | inactive | 5.7 |  |  | 
2 | C[C@H](NC(=O)CNC(=O)[C@@H](NC(=O)[C@H](Cc1ccccc1)NC(=O)CNC(=O)CNC(=O)[C@@H](N)CC1CCCCC1)[C@@H](C)O)C(=O)N[C@@H](CCCN=C(N)N)C(=O)N[C@@H](CCCCN)C(=O)N[C@@H](CO)C(=O)N[C@@H](C)C(=O)N[C@@H](CCCN=C(N)N)C(=O)N[C@@H](CCCCN)C(N)=O |  | 1 |  |  | 12.6 | -84 | 
3 | C[C@H](NC(=O)CNC(=O)[C@@H](NC(=O)[C@H](Cc1ccccc1)NC(=O)CNC(=O)CNC(=O)CNCc1ccc(O)cc1)[C@@H](C)O)C(=O)N[C@@H](CCCN=C(N)N)C(=O)N[C@@H](CCCCN)C(=O)N[C@@H](CO)C(=O)N[C@@H](C)C(=O)N[C@@H](CCCN=C(N)N)C(=O)N[C@@H](CCCCN)C(N)=O | inactive | 3160 | inactive |  |  |  | inactive
4 | C[C@H](NC(=O)CNC(=O)[C@@H](NC(=O)[C@H](Cc1ccccc1)NC(=O)CNC(=O)CNC(=O)[C@@H](N)Cc1ccccc1)[C@@H](C)O)C(=O)N[C@@H](CCCN=C(N)N)C(=O)N[C@@H](CCCCN)C(=O)N[C@@H](CO)C(=O)N[C@@H](C)C(=O)N[C@@H](CCCN=C(N)N)C(N)=O (H-FGGFTGARKSAR-NH2) |  | 25.1 |  |  | 794 | -79 | 
5 | C[C@H](NC(=O)CNC(=O)[C@@H](NC(=O)[C@H](Cc1ccccc1)NC(=O)CNC(=O)CNC[C@@H](N)Cc1ccccc1)[C@@H](C)O)C(=O)N[C@@H](CCCN=C(N)N)C(=O)N[C@@H](CCCCN)C(=O)N[C@@H](CO)C(=O)N[C@@H](C)C(=O)N[C@@H](CCCN=C(N)N)C(N)=O (H-[X2]GFTGARKSAR-NH2) | inactive | 398 | inactive | 5.2 |  |  | 
6 | C[C@H](NC(=O)CNC(=O)[C@@H](NC(=O)[C@H](Cc1ccccc1)NC(=O)CNC(=O)CNC[C@@H](N)Cc1ccccc1)[C@@H](C)O)C(=O)N[C@@H](CCCN=C(N)N)C(=O)N[C@@H](CCCCN)C(=O)N[C@@H](CO)C(=O)N[C@@H](C)C(=O)N[C@@H](CCCN=C(N)N)C(=O)N[C@@H](CCCCN)C(N)=O (H-[X2]GFTGARKSARK-NH2) | inactive | 10 | inactive | 6.8 |  |  | 
7 | C[C@H](NC(=O)CNC(=O)[C@@H](NC(=O)[C@H](Cc1ccccc1)NC(=O)CNC(=O)CNC(=O)CNCc1ccccc1)[C@@H](C)O)C(=O)N[C@@H](CCCN=C(N)N)C(=O)N[C@@H](CCCCN)C(=O)N[C@@H](CO)C(=O)N[C@@H](C)C(=O)N[C@@H](CCCN=C(N)N)C(=O)N[C@@H](CCCCN)C(N)=O | inactive |  | inactive | 6.4 |  |  | 
8 | C[C@H](NC(=O)CNC(=O)[C@@H](NC(=O)[C@H](Cc1ccccc1)NC(=O)CNC(=O)CNC[C@@H](N)CC1CCCCC1)[C@@H](C)O)C(=O)N[C@@H](CCCN=C(N)N)C(=O)N[C@@H](CCCCN)C(=O)N[C@@H](CO)C(=O)N[C@@H](C)C(=O)N[C@@H](CCCN=C(N)N)C(=O)N[C@@H](CCCCN)C(N)=O (H-[X3]GFTGARKSARK-NH2) | inactive | 316 | inactive |  |  |  | inactive
9 | C[C@H](NC(=O)CNC(=O)[C@@H](NC(=O)[C@H](Cc1ccccc1)NC(=O)CNC(=O)CNC(=O)[C@@H](N)Cc1ccccc1)[C@@H](C)O)C(=O)N[C@@H](CCCNC(=N)N)C(=O)N[C@@H](CCCCN)C(=O)N[C@@H](CO)C(=O)N[C@@H](C)C(=O)N[C@@H](CCCNC(=N)N)C(=O)N[C@@H](CCCCN)C(N)=O |  |  |  |  | 15.8 | -84 | 
10 | C[C@H](NC(=O)CNC(=O)[C@@H](NC(=O)[C@H](Cc1ccccc1)NC(=O)CNC(=O)CNC[C@@H](N)Cc1ccccc1)[C@@H](C)O)C(=O)N[C@@H](CCCN=C(N)N)C(=O)N[C@@H](CCCCN)C(N)=O (H-[X2]GFTGARK-NH2) | inactive | > 10000 | inactive | 5.1 |  |  | 
11 | CC(C)C[C@H](NC(=O)[C@H](CCCCN)NC(=O)[C@H](CCCN=C(N)N)NC(=O)[C@H](C)NC(=O)[C@H](CO)NC(=O)[C@H](CCCCN)NC(=O)[C@H](CCCN=C(N)N)NC(=O)[C@H](C)NC(=O)CNC(=O)[C@@H](NC(=O)[C@H](Cc1ccccc1)NC(=O)CNC(=O)CNC[C@@H](N)Cc1ccccc1)[C@@H](C)O)C(=O)N[C@@H](C)C(=O)N[C@@H](CC(N)=O)C(=O)N[C@@H](CCC(N)=O)C(N)=O (H-[X2]GFTGARKSARKLANQ-NH2) | inactive | 20 | inactive | 7 |  |  | 
12 | CC(C)CNCC(=O)NCC(=O)NCC(=O)N[C@@H](Cc1ccccc1)C(=O)N[C@H](C(=O)NCC(=O)N[C@@H](C)C(=O)N[C@@H](CCCN=C(N)N)C(=O)N[C@@H](CCCCN)C(=O)N[C@@H](CO)C(=O)N[C@@H](C)C(=O)N[C@@H](CCCN=C(N)N)C(=O)N[C@@H](CCCCN)C(N)=O)[C@@H](C)O | inactive | 2510 | inactive |  |  |  | inactive
13 | C[C@H](NC(=O)CNC(=O)[C@@H](NC(=O)[C@H](Cc1ccccc1)NC(=O)CNC(=O)CNC(=O)CNCC1CCCCC1)[C@@H](C)O)C(=O)N[C@@H](CCCN=C(N)N)C(=O)N[C@@H](CCCCN)C(=O)N[C@@H](CO)C(=O)N[C@@H](C)C(=O)N[C@@H](CCCN=C(N)N)C(=O)N[C@@H](CCCCN)C(N)=O | inactive | 2510 | inactive |  |  |  | inactive
14 | Cc1ccc(CNCC(=O)NCC(=O)NCC(=O)N[C@@H](Cc2ccccc2)C(=O)N[C@H](C(=O)NCC(=O)N[C@@H](C)C(=O)N[C@@H](CCCN=C(N)N)C(=O)N[C@@H](CCCCN)C(=O)N[C@@H](CO)C(=O)N[C@@H](C)C(=O)N[C@@H](CCCN=C(N)N)C(=O)N[C@@H](CCCCN)C(N)=O)[C@@H](C)O)cc1 | inactive | 2510 | inactive |  |  |  | inactive
15 | C[C@H](NC(=O)CNC(=O)[C@@H](NC(=O)[C@H](Cc1ccccc1)NC(=O)CNC(=O)CNC(=O)CNCc1ccccc1)[C@@H](C)O)C(=O)N[C@@H](CCCN=C(N)N)C(=O)N[C@@H](CCCCN)C(=O)N[C@@H](CO)C(=O)N[C@@H](C)C(=O)N[C@@H](CCCN=C(N)N)C(N)=O (H-[Nphe]GGFTGARKSAR-NH2) | inactive | 3160 | inactive |  |  |  | inactive
16 | CC(C)C[C@H](NC(=O)[C@H](CCCCN)NC(=O)[C@H](CCCN=C(N)N)NC(=O)[C@H](C)NC(=O)[C@H](CO)NC(=O)[C@H](CCCCN)NC(=O)[C@H](CCCN=C(N)N)NC(=O)[C@H](C)NC(=O)CNC(=O)[C@@H](NC(=O)[C@H](Cc1ccccc1)NC(=O)CNC(=O)CNC(=O)CNCc1ccccc1)[C@@H](C)O)C(=O)N[C@@H](C)C(=O)N[C@@H](CC(N)=O)C(=O)N[C@@H](CCC(N)=O)C(N)=O | inactive | 126 | inactive | 6.3 |  |  | 
17 | Cc1ccc(C[C@H](N)C(=O)NCC(=O)NCC(=O)N[C@@H](Cc2ccccc2)C(=O)N[C@H](C(=O)NCC(=O)N[C@@H](C)C(=O)N[C@@H](CCCN=C(N)N)C(=O)N[C@@H](CCCCN)C(=O)N[C@@H](CO)C(=O)N[C@@H](C)C(=O)N[C@@H](CCCN=C(N)N)C(=O)N[C@@H](CCCCN)C(N)=O)[C@@H](C)O)cc1 |  | 200 |  |  | 2510 | -70 | 
18 | CC(C)C[C@H](N)C(=O)NCC(=O)NCC(=O)N[C@@H](Cc1ccccc1)C(=O)N[C@H](C(=O)NCC(=O)N[C@@H](C)C(=O)N[C@@H](CCCN=C(N)N)C(=O)N[C@@H](CCCCN)C(=O)N[C@@H](CO)C(=O)N[C@@H](C)C(=O)N[C@@H](CCCN=C(N)N)C(=O)N[C@@H](CCCCN)C(N)=O)[C@@H](C)O (H-LGGFTGARKSARK-NH2) |  | 2.51 |  |  | 25.1 | -80 | 
19 | C[C@H](NC(=O)CNC(=O)[C@@H](NC(=O)[C@H](Cc1ccccc1)NC(=O)CNC(=O)CNC(=O)[C@@H](N)Cc1ccc(O)cc1)[C@@H](C)O)C(=O)N[C@@H](CCCN=C(N)N)C(=O)N[C@@H](CCCCN)C(=O)N[C@@H](CO)C(=O)N[C@@H](C)C(=O)N[C@@H](CCCN=C(N)N)C(=O)N[C@@H](CCCCN)C(N)=O (H-YGGFTGARKSARK-NH2) |  | 3.98 |  |  | 25.1 | -89 | 
20 | C[C@H](NC(=O)CNC(=O)[C@@H](NC(=O)[C@H](Cc1ccccc1)NC(=O)CNC(=O)CNC(=O)[C@@H](N)Cc1ccccc1)[C@@H](C)O)C(=O)N[C@@H](CCCN=C(N)N)C(=O)N[C@@H](CCCCN)C(N)=O (H-FGGFTGARK-NH2) | inactive | > 10000 | inactive |  |  |  | inactive
